Laboratory results reported in ChEMBL document CHEMBL4145466, “Design, synthesis, and biological evaluation of novel combretastatin A-4 thio derivatives as microtubule targeting agents” (Eur J Med Chem, 2018).
Active and inactive are the calls of the source. The calls are words filed in the database; no cut-off is given here.

Columns and labels:
MCF7 [1] = assay: Cell cycle arrest in human MCF7 cells assessed as accumulation of cells at G2/M phase at 0.1 to 1 uM after 24 hrs by propidium iodide staining-based FACS analysis; type: functional
Outline: (§1)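 Cells were seeded at 5 × 10^5 per well in DMEM with 10% FBS and left overnight, then exposed to 0.1, 0.5 or 1 µM for 24 h. DMSO served as the negative control and 50 nM camptothecin as the positive control. Cells were trypsinized, fixed in 70% ethanol for 30 min at 4 °C, stained with 50 µg/mL PI plus 100 µg/mL RNase A for 30 min in the dark, and analysed by flow cytometry. Results are mean ± SD of three experiments, compared by ANOVA with Dunnett's test.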

HeLa = assay: Cytotoxicity against human HeLa cells after 48 hrs by MTT assay; type: functional, cell-based
Outline: (§2)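 Cells in DMEM with 10% FBS were plated at 2 × 10^4 per well and left overnight, then treated for 48 h at 0.6–20 µM (six concentrations) from 10 mM DMSO stocks. MTT was added for 2 h, and formazan was dissolved in DMSO and read at 570 nm. Viability was expressed as % of control, with IC50 taken from dose-response curves. Results are mean ± SD of three independent experiments.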

MDA-MB-231 [2] = assay: Cytotoxicity against human MDA-MB-231 cells after 48 hrs by MTT assay; type: functional, cell-based; details: MDA-MB-231, 48 h; outline: as §2
A549 = assay: Cytotoxicity against human A549 cells after 48 hrs by MTT assay; type: functional, cell-based; details: A549, 48 h
SK-OV-3 [3] = assay: Cytotoxicity against human SKOV3 cells after 48 hrs by MTT assay; type: functional, cell-based; details: SK-OV-3, 48 h; outline: as §2
HaCaT [4] = assay: Cytotoxicity against human HaCaT cells after 48 hrs by MTT assay; type: cell-based; outline: as §2
[5] = Inhibition of porcine tubulin polymerization after 1 hr by spectrophotometric analysis; set-up: species or system Sus scrofa
Outline: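 Polymerization was started by shifting from 4 °C to 37 °C, and absorbance was followed at 37 °C for 60 min. The vehicle served as control.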

HaCaT [6] = assay: Cell cycle arrest in human HaCaT cells assessed as accumulation of cells at G2/M phase at 0.1 to 1 uM after 24 hrs by propidium iodide staining-based FACS analysis; outline: as §1
MDA-MB-231 [7] = assay: Cell cycle arrest in human MDA-MB-231 cells assessed as accumulation of cells at G2/M phase at 0.1 to 1 uM after 24 hrs by propidium iodide staining-based FACS analysis; type: functional; outline: as §1
Tubulin (Homo sapiens) [8] = biological target: T1, Tubulin (Homo sapiens) (UniProt P68371+Q9H4B7+P0DPH7+P68366+Q13509+Q71U36+P04350+Q3ZCM7+P07437+P68363+Q9BQE3+Q6PEY2+Q13885+Q9BVA1+Q9BUF5); assay: Inhibition of tubulin polymerization in human MCF7 cells assessed as micronuclei formation at 1 uM after 24 hrs by ELISA; type: cell-based
Tubulin (Homo sapiens) [9] = biological target: T1, Tubulin (Homo sapiens); assay: Inhibition of tubulin polymerization in human MDA-MB-231 cells assessed as micronuclei formation at 1 uM after 24 hrs by ELISA; type: cell-based
Tubulin (Homo sapiens) [10] = biological target: T1, Tubulin (Homo sapiens); assay: Inhibition of tubulin polymerization in human HeLa cells assessed as micronuclei formation at 1 uM after 24 hrs by ELISA; type: cell-based
Tubulin [11] = assay: Inhibition of tubulin polymerization in human HaCaT cells assessed as micronuclei formation at 1 uM after 24 hrs by ELISA; type: cell-based
Tubulin (Homo sapiens) [12] = biological target: T1, Tubulin (Homo sapiens); assay: Inhibition of tubulin polymerization in human A431 cells assessed as micronuclei formation at 1 uM after 24 hrs by ELISA; type: cell-based
Tubulin (Homo sapiens) [13] = biological target: T1, Tubulin (Homo sapiens); assay: Inhibition of tubulin polymerization in human MCF7 cells assessed as micronuclei formation at 1 uM after 24 hrs by Hoechst 33258/FITC staining-based […] analysis; type: cell-based
Outline: (§3)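 Cells seeded at 12.5 × 10^4 per well and exposed to 1 µM compound for 24 h. Nuclei were stained with Hoechst 33258 (10 µg/mL, 30 min, 37 °C), then fixed in 4% formaldehyde/PBS (15 min, RT). Cells were permeabilized with 1% Triton X-100, blocked with 2% BSA/PBS for 1 h, and incubated with anti-α-tubulin-FITC (1:50) overnight at 4 °C. Imaged by fluorescence microscopy.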

Tubulin (Homo sapiens) [14] = biological target: T1, Tubulin (Homo sapiens); assay: Inhibition of tubulin polymerization in human HeLa cells assessed as micronuclei formation at 1 uM after 24 hrs by Hoechst 33258/FITC staining-based […] analysis; type: cell-based; outline: as §3
Tubulin (Homo sapiens) [15] = biological target: T1, Tubulin (Homo sapiens); assay: Inhibition of tubulin polymerization in human SKOV3 cells assessed as micronuclei formation at 1 uM after 24 hrs by Hoechst 33258/FITC staining-based flow cytometric analysis; type: cell-based; outline: as §3
HaCaT [16] = assay: Induction of apoptosis in human HaCaT cells after 24 hrs by FITC Annexin V/propidium iodide staining-based FACScan flow cytometric analysis; type: cell-based
Outline: (§4)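 After 24 h of compound exposure, 1 × 10^6 cells were labelled with annexin V-FITC and PI for 15 min at 25 °C in the dark. They were read on a FACScan with 488 nm excitation, detecting FITC at 525 nm and PI at 620 nm. Results are mean ± SD of three independent experiments, with Dunnett's test against control.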

MCF7 [17] = assay: Induction of apoptosis in human MCF7 cells after 24 hrs by FITC Annexin V/propidium iodide staining-based FACScan flow cytometric analysis; type: functional, cell-based; outline: as §4
MDA-MB-231 [18] = assay: Induction of apoptosis in human MDA-MB-231 cells after 24 hrs by FITC Annexin V/propidium iodide staining-based FACScan flow cytometric analysis; type: functional, cell-based; outline: as §4
SK-OV-3 [19] = assay: Induction of apoptosis in human SKOV3 cells after 24 hrs by FITC Annexin V/propidium iodide staining-based FACScan flow cytometric analysis; type: functional, cell-based; outline: as §4
A-431 = assay: Induction of apoptosis in human A431 cells after 24 hrs by FITC Annexin V/propidium iodide staining-based FACScan flow cytometric analysis; type: functional, cell-based; outline: as §4
Tubulin (Homo sapiens) [20] = biological target: T1, Tubulin (Homo sapiens); assay: Inhibition of tubulin polymerization in human HeLa cells assessed as perturbation in cytoskeleton structure at 1 uM after 24 hrs by ELISA; type: cell-based
Tubulin [21] = assay: Inhibition of tubulin polymerization in human HaCaT cells assessed as perturbation in cytoskeleton structure at 1 uM after 24 hrs by ELISA; type: cell-based
Tubulin (Homo sapiens) [22] = biological target: T1, Tubulin (Homo sapiens); assay: Inhibition of tubulin polymerization in human MDA-MB-231 cells assessed as perturbation in cytoskeleton structure at 1 uM after 24 hrs by ELISA; type: cell-based
Tubulin (Homo sapiens) [23] = biological target: T1, Tubulin (Homo sapiens); assay: Inhibition of tubulin polymerization in human SKOV3 cells assessed as perturbation in cytoskeleton structure at 1 uM after 24 hrs by ELISA; type: cell-based
Tubulin (Homo sapiens) [24] = biological target: T1, Tubulin (Homo sapiens); assay: Inhibition of tubulin polymerization in human A431 cells assessed as perturbation in cytoskeleton structure at 1 uM after 24 hrs by Hoechst 33258/FITC staining-based flow cytometric analysis; type: cell-based
Tubulin (Homo sapiens) [25] = biological target: T1, Tubulin (Homo sapiens); assay: Inhibition of tubulin polymerization in human HeLa cells assessed as perturbation in cytoskeleton structure at 1 uM after 24 hrs by Hoechst 33258/FITC staining-based flow cytometric analysis; type: cell-based
Tubulin [26] = assay: Inhibition of tubulin polymerization in human HaCaT cells assessed as perturbation in cytoskeleton structure at 1 uM after 24 hrs by Hoechst 33258/FITC staining-based […]; type: cell-based; outline: as §3
Tubulin (Homo sapiens) [27] = biological target: T1, Tubulin (Homo sapiens); assay: Inhibition of tubulin polymerization in human MDA-MB-231 cells assessed as perturbation in cytoskeleton structure at 1 uM after 24 hrs by Hoechst 33258/FITC staining-based flow cytometric analysis; type: cell-based

Compound	Activity (MCF7 [1])	IC50 (HeLa) [nM]	IC50 (MDA-MB-231 [2]) [nM]	IC50 (A549) [nM]	IC50 (SK-OV-3 [3]) [nM]	IC50 (HaCaT [4]) [nM]	IC50 [5] [nM]	Activity (HaCaT [6])	Activity (MDA-MB-231 [7])	inhibition (Tubulin (Homo sapiens) [8])	inhibition (Tubulin (Homo sapiens) [9])	inhibition (Tubulin (Homo sapiens) [10])	inhibition (INH) (Tubulin [11])	inhibition (Tubulin (Homo sapiens) [12])	inhibition (Tubulin (Homo sapiens) [13])	inhibition (Tubulin (Homo sapiens) [14])	inhibition (Tubulin (Homo sapiens) [15])	Activity (HaCaT [16])	Activity (MCF7 [17])	Activity (MDA-MB-231 [18])	further results
COc1ccc(-c2ocnc2-c2cc(Br)c(OC)c(OC)c2)cc1SC	Active	630	920	> 20000	1160	520	850	Toxic	Active	Active	Active	Active	Active	Active	Active	Active	Active	Dose-dependent effect	Dose-dependent effect	Dose-dependent effect	Activity (SK-OV-3 [19]): Dose-dependent effect; Activity (A-431): Dose-dependent effect; inhibition (Tubulin (Homo sapiens) [20]): Active; inhibition (INH) (Tubulin [21]): Active; inhibition (Tubulin (Homo sapiens) [22]): Active; inhibition (Tubulin (Homo sapiens) [23]): Active; inhibition (Tubulin (Homo sapiens) [24]): Active; inhibition (Tubulin (Homo sapiens) [25]): Active; inhibition (INH) (Tubulin [26]): Active; inhibition (Tubulin (Homo sapiens) [27]): Active
COc1ccc(-c2ocnc2-c2cc(OC)c(SC)c(OC)c2)cc1O	Active	9	710	> 20000	250	320	1050	Toxic	Active	Active	Active	Active	Active	Active	Active	Active	Active	Dose-dependent effect	Dose-dependent effect	Dose-dependent effect	Activity (SK-OV-3 [19]): Dose-dependent effect; Activity (A-431): Dose-dependent effect; inhibition (Tubulin (Homo sapiens) [20]): Active; inhibition (INH) (Tubulin [21]): Active; inhibition (Tubulin (Homo sapiens) [22]): Active; inhibition (Tubulin (Homo sapiens) [23]): Active; inhibition (Tubulin (Homo sapiens) [24]): Active; inhibition (Tubulin (Homo sapiens) [25]): Active; inhibition (INH) (Tubulin [26]): Active; inhibition (Tubulin (Homo sapiens) [27]): Active
